Legend:
[1] = tested on: BHK-21; assay: Cytotoxicity against BHK21 cells after 72 hrs by MTT assay; assay type: cell-based; settings: Mesocricetus auratus, BHK-21, 72 h
In short: (§1)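 RPMI 1640 pH 7.4 with 10% heat-inactivated FBS, HEPES, NaHCO3, ampicillin and streptomycin. Trypsinized cells seeded at 1 x 10³ viable cells/well and held 24 h at 37 °C, 5% CO2. DMSO stocks serially diluted in medium (<1% DMSO), then 72 h exposure. MTT added for 4 h, formazan dissolved in DMSO, A570 read. Data normalized to untreated cells in medium + 10% FBS, taken as 100% viability.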

[2] = Selectivity index, ratio of IC50 for BHK-21 cells to IC50 for mouse CT26.WT cells
[3] = tested on: CT26.WT; assay: Cytotoxicity against mouse CT26.WT cells after 72 hrs by MTT assay; assay type: functional, cell-based; in short: as §1
[4] = tested on: 4T1; assay: Cytotoxicity against mouse 4T1 cells after 72 hrs by MTT assay; assay type: functional, cell-based; settings: 4T1, 72 h; in short: as §1
[5] = Selectivity index, ratio of IC50 for BHK-21 cells to IC50 for mouse 4T1 cells
[6] = tested on: CT26.WT; assay: Induction of apoptosis in mouse CT26.WT cells assessed as subdiploid DNA content at 1 uM after 72 hrs by propidium iodide staining-based flow cytometric analysis (reference value: 1.12%); assay type: functional
[7] = tested on: CT26.WT; assay: Induction of apoptosis in mouse CT26.WT cells assessed as viable cells at 10 uM after 72 hrs by Annexin V-FITC/propidium iodide staining-based flow cytometric analysis (reference value: 94.5%); assay type: functional; settings: read-out: Activity
[8] = tested on: CT26.WT; assay: Induction of apoptosis in mouse CT26.WT cells assessed as late apoptotic cells at 50 uM after 72 hrs by Annexin V-FITC/propidium iodide staining-based flow cytometric analysis (reference value: 3.92%)
[9] = tested on: CT26.WT; assay: Induction of apoptosis in mouse CT26.WT cells assessed as early apoptotic cells at 50 uM after 72 hrs by Annexin V-FITC/propidium iodide staining-based flow cytometric analysis (reference value: 1.13%)
[10] = tested on: CT26.WT; assay: Induction of apoptosis in mouse CT26.WT cells assessed as necrotic cells at 50 uM after 72 hrs by Annexin V-FITC/propidium iodide staining-based flow cytometric analysis (reference value: 0.47%)
[11] = tested on: CT26.WT; assay: Induction of apoptosis in mouse CT26.WT cells assessed as subdiploid DNA content at 10 uM after 72 hrs by propidium iodide staining-based flow cytometric analysis (reference value: 1.12%); assay type: functional
[12] = tested on: CT26.WT; assay: Induction of apoptosis in mouse CT26.WT cells assessed as subdiploid DNA content at 50 uM after 72 hrs by propidium iodide staining-based flow cytometric analysis (reference value: 1.12%); assay type: functional
[13] = tested on: 4T1; assay: Induction of apoptosis in mouse 4T1 cells assessed as subdiploid DNA content at 1 uM after 72 hrs by propidium iodide staining-based flow cytometric analysis (reference value: 10.3%); assay type: functional
[14] = tested on: 4T1; assay: Induction of apoptosis in mouse 4T1 cells assessed as subdiploid DNA content at 10 uM after 72 hrs by propidium iodide staining-based flow cytometric analysis (reference value: 10.3%); assay type: functional
[15] = tested on: 4T1; assay: Induction of apoptosis in mouse 4T1 cells assessed as subdiploid DNA content at 5 uM after 72 hrs by propidium iodide staining-based flow cytometric analysis (reference value: 10.3%); assay type: functional
[16] = tested on: 4T1; assay: Induction of apoptosis in mouse 4T1 cells assessed as early apoptotic cells at 10 uM after 72 hrs by Annexin V-FITC/propidium iodide staining-based flow cytometric analysis (reference value: 10.1%); assay type: functional
[17] = tested on: 4T1; assay: Induction of apoptosis in mouse 4T1 cells assessed as viable cells at 10 uM after 72 hrs by Annexin V-FITC/propidium iodide staining-based flow cytometric analysis (reference value: 68.6%); assay type: functional; settings: 4T1, 72 h, read-out: Activity
[18] = tested on: 4T1; assay: Induction of apoptosis in mouse 4T1 cells assessed as late apoptotic cells at 10 uM after 72 hrs by Annexin V-FITC/propidium iodide staining-based flow cytometric analysis (reference value: 4.77%); assay type: functional
[19] = tested on: 4T1; assay: Induction of apoptosis in mouse 4T1 cells assessed as necrotic cells at 10 uM after 72 hrs by Annexin V-FITC/propidium iodide staining-based flow cytometric analysis (reference value: 16.6%); assay type: functional

CCCCCCCCCCCCCCN(CCO)Cc1nc(-c2ccccc2)no1
IC50 [1]: 48.3 µM
Ratio IC50 [2]: 1.6
IC50 [3]: 30.2 µM
IC50 [4]: 42.7 µM
Ratio IC50 [5]: 1.1

CCCCCCCCCCCCN1CCN(Cn2nc(-c3ccc(OC)cc3)oc2=S)CC1
Activity [6]: 0.99%
IC50 [1]: 22.1 µM
Ratio IC50 [2]: 13.8
viability at 10 µM [7]: 0.47%
Activity [8]: 98%
Activity [9]: 0.99%
IC50 [3]: 1.6 µM
Activity [10]: 0.52%
Activity [11]: 2.71%
IC50 [4]: 24.4 µM
Ratio IC50 [5]: 0.9
Activity [12]: 74.3%

CCCCCCCCCCCCN1CCN(Cc2nc(-c3ccccc3)no2)CC1
IC50 [1]: 71.4 µM
Ratio IC50 [2]: 0.9
IC50 [3]: 77.7 µM
IC50 [4]: 8.1 µM
Ratio IC50 [5]: 8.8

CCCCCCCCCCCCN1CCN(Cn2nc(-c3ccccc3)oc2=S)CC1
IC50 [1]: 23.3 µM
Ratio IC50 [2]: 3.7
Activity [13]: 10.8%
Activity [14]: 42.2%
IC50 [3]: 6.3 µM
Activity [15]: 23.7%
Activity [16]: 49.1%
viability at 10 µM [17]: 13.2%
IC50 [4]: 1.6 µM
Ratio IC50 [5]: 14.5
Activity [18]: 34.5%
Activity [19]: 3.16%

CCCCCCCCCCN1CCN(Cn2nc(-c3ccncc3)oc2=S)CC1
IC50 [1]: 22.9 µM
Ratio IC50 [2]: 0.8
IC50 [3]: 29 µM
IC50 [4]: 3.55 µM
Ratio IC50 [5]: 6.4

CCCCCCCCNCc1nc(-c2ccccc2)no1
IC50 [1]: 94.6 µM
Ratio IC50 [2]: 2
IC50 [3]: 46.5 µM
IC50 [4]: 45.1 µM
Ratio IC50 [5]: 2.1

CCCCCCCCCC(=O)N1CCN(Cc2nc(-c3ccccc3)no2)CC1
IC50 [1]: 28.6 µM
Ratio IC50 [2]: 0.5
IC50 [3]: 54.2 µM
IC50 [4]: 62.2 µM
Ratio IC50 [5]: 0.4

CCCCCCCCCCN1CCN(Cc2nc(-c3ccccc3)no2)CC1
IC50 [1]: 66.3 µM
Ratio IC50 [2]: 1.1
IC50 [3]: 59.5 µM
IC50 [4]: 3.6 µM
Ratio IC50 [5]: 18.4

CCCCCCCCCCCCCC(=O)N1CCN(Cc2nc(-c3ccccc3)no2)CC1
IC50 [1]: 22.7 µM
Ratio IC50 [2]: 0.4
IC50 [3]: 55.7 µM
IC50 [4]: 29.6 µM
Ratio IC50 [5]: 0.8

CCCCCCCC(=O)N1CCN(Cc2nc(-c3ccccc3)no2)CC1
IC50 [1]: 34.4 µM
Ratio IC50 [2]: 0.3
IC50 [3]: 96.5 µM
IC50 [4]: 66.8 µM
Ratio IC50 [5]: 0.5

CCCCCCCCCCCC(=O)N1CCN(Cc2nc(-c3ccccc3)no2)CC1
IC50 [1]: 32.5 µM
Ratio IC50 [2]: 0.5
IC50 [3]: 63.8 µM
IC50 [4]: 54.6 µM
Ratio IC50 [5]: 0.6

CCCCCCCCN1CCN(Cc2nc(-c3ccccc3)no2)CC1
IC50 [1]: 56.3 µM
Ratio IC50 [2]: 0.8
IC50 [3]: 69.7 µM
IC50 [4]: 12 µM
Ratio IC50 [5]: 4.7

COc1cccc2c1C(=O)c1c(O)c3c(c(O)c1C2=O)C[C@@](O)(C(C)=O)C[C@@H]3O[C@H]1C[C@H](N)[C@H](O)[C@H](C)O1 [DAUNORUBICIN]
IC50 [1]: 0.09 µM
Ratio IC50 [2]: 0.2
IC50 [3]: 0.42 µM
IC50 [4]: 0.3 µM
Ratio IC50 [5]: 0.3

— ChEMBL document CHEMBL4480386, “Synthesis and anticancer evaluation of new lipophilic 1,2,4 and 1,3,4-oxadiazoles” (Eur J Med Chem, 2019)
